Measurements taken from paper PMC3607822 (The Journal of General Physiology, 2013).

Legend:
[1] = target: T1, CNGA3 RR-QQ (R643Q, R646Q) channels (Homo sapiens, UniProt Q16281, R643Q/R646Q); experiment: Inside-out patch clamp, CNGA3 RR-QQ; assay type: biochemical
T1 sequence (Q16281 1-694 R643Q/R646Q): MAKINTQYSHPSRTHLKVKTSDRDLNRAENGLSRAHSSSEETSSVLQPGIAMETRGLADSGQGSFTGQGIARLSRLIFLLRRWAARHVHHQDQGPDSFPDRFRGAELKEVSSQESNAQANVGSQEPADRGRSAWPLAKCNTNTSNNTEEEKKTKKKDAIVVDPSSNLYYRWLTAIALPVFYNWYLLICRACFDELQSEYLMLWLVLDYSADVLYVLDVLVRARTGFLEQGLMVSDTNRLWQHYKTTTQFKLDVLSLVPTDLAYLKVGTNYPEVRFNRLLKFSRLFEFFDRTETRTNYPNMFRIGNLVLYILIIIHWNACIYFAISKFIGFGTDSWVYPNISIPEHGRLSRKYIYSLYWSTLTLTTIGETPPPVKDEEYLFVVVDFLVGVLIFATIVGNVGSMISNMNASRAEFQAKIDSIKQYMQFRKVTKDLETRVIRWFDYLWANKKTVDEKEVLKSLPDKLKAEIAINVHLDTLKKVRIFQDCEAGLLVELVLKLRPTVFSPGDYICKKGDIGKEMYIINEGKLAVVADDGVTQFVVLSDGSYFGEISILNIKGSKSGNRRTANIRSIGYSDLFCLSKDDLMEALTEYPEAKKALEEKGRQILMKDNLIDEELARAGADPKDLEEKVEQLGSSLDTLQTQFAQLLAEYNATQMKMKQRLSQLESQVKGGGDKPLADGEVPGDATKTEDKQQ

[2] = target: GST fusion A3C7K/R-A (Homo sapiens, UniProt Q16281, K624A/K629A/K657A/K659A/R643A/R646A/R661A); experiment: In vitro PIP3-agarose bead pull-down, A3C7K/R-A; assay type: binding; settings: PIP3-agarose beads, anti-GST immunoblot; compared with A3C
Chain of GST fusion A3C7K/R-A (Q16281 612-694 K624A/K629A/R643A/R646A/K657A/K659A/R661A): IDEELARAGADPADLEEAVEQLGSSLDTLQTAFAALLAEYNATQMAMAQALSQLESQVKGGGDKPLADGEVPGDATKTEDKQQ
Summary of the method: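 Recombinant GST fusions of channel fragments expressed in E. coli and purified; soluble fraction kept after 20,000 g, 4°C, 30 min. Protein (2 µg/ml) rocked with PIP3- or control agarose beads, 2 h, 4°C, in 10 mM Hepes pH 7.4, 50 mM NaCl, 2 mM EDTA, 0.25% Triton X-100, 0.25% NP-40. Five washes, elution in sample buffer, reducing SDS gel, anti-GST (1:2,000, overnight) immunoblot, chemiluminescence; […].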

[3] = target: CNGA1 with CNGB3 channels (UniProt Q00194+Q9NQW8); experiment: Inside-out patch clamp, CNGA1 with CNGB3; assay type: biochemical, bovine, human; settings: 1 µM PIP3
Chain of CNGA1 with CNGB3 channels (Q00194 whole entry): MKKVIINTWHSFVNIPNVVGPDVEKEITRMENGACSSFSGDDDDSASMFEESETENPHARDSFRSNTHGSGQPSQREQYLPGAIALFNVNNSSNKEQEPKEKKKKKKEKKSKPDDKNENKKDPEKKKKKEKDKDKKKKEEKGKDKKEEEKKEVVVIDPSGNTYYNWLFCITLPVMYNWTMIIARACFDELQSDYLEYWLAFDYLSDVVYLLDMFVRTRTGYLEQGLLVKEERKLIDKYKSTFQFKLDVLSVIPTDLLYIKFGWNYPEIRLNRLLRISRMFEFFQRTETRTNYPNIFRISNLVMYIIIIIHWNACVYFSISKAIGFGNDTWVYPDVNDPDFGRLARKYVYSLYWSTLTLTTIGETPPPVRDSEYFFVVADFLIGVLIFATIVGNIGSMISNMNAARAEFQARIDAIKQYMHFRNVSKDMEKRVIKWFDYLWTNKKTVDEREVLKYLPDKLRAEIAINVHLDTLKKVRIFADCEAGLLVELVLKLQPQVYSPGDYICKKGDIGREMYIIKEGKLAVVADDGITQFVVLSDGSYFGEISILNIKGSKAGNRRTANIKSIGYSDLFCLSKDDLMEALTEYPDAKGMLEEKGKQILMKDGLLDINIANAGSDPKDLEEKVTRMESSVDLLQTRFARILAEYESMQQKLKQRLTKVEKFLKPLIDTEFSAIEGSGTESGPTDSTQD
Chain of CNGA1 with CNGB3 channels (Q9NQW8 whole entry): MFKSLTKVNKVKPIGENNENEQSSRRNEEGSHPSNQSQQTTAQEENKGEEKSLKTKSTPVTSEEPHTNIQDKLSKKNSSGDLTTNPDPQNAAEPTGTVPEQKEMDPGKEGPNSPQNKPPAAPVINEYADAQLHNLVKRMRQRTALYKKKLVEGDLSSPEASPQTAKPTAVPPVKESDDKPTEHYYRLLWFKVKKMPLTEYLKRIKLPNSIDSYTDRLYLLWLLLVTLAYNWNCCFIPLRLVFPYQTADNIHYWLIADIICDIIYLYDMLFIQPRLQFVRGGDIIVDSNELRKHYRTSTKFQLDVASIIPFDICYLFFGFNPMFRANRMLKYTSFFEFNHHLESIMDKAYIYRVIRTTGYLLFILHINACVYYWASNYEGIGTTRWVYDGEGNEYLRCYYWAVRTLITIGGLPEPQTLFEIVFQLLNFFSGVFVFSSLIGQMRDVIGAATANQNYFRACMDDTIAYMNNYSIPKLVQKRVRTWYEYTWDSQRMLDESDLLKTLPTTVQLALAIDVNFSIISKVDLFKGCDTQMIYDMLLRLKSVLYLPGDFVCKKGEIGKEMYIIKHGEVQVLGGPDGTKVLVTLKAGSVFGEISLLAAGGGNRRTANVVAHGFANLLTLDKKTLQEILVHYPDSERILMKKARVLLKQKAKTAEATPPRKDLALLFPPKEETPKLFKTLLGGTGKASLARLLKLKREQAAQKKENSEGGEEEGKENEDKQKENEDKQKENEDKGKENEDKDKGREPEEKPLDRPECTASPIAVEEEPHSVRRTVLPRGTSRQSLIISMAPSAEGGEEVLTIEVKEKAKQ
Summary of the method: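 Subunit cRNAs (~20 ng, B in excess over A) injected into stage IV Xenopus oocytes; inside-out patches 2–7 d later, 20–22°C, symmetric 130 mM NaCl, 0.2 mM EDTA, 3 mM Hepes pH 7.2. Heteromer formation checked by 25 µM l-cis-diltiazem with 1 mM cGMP. diC8 phosphoinositides applied intracellularly in phosphatase-inhibitor cocktail. cGMP dose–response at +80 mV, leak-subtracted, Hill fit before/after for K1/2; mean ± SEM.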

Molecule: Nc1nc2c(ncn2[C@@H]2O[C@@H]3COP(=O)(O)O[C@H]3[C@H]2O)c(=O)[nH]1 [cGMP, cyclic guanosine monophosphate]
- Hill coefficient ([1]; cGMP activation): 2.00 ± 0.00 (3)
- EC50 ([1]; read-out: K1/2 cGMP, +80 mV, no PIPn): 7.45 ± 0.63 µM
- Po max cGMP ([1]; saturating cGMP): 0.94 ± 0.01 (3)

Molecule: phosphatidylinositol (3,4,5)-trisphosphate [PIP3]
- in vitro PIP3 binding [2]: attenuated binding to PIP3 beads
- regulation of K1/2 cGMP by PIP3 [3]: PIP3-sensitive
